The text below walks through data of ChEMBL document CHEMBL1152886, “Water-soluble prodrugs of an Aurora kinase inhibitor” (Bioorg Med Chem Lett, 2009).

Data set [1] is described as follows: Chemical stability assessed as compound remaining in DMSO after 8 hrs. The conditions noted are these: read-out: Stability. The class given is physicochemical. In a few lines:
(§1)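 Compound held 8 h at room temperature in DMSO or in pH 7.4 buffer. Percent remaining determined by LC/MS.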

Data set [2] in a line: Chemical stability assessed as compound remaining in aqueous buffer at pH 7.4 after 8 hrs. The class given is physicochemical. The note with it: read-out: Stability. Put shortly:
as §1

Data set [3] in a line: Aqueous solubility at pH 3.2. The class given is physicochemical. The conditions noted are these: aqueous solution. In a few lines: (§2)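 Thermodynamic solubility from a slurry. Sonicated 20 min at room temperature, 10 min at 50 °C, then 10 min at room temperature, and agitated at least two days at room temperature. Residual solid was checked for crystallinity by polarized light microscopy. Slurry centrifuged 15,000 rpm at 20 °C for 20 min. Supernatant assayed by HPLC and its pH measured. Values are typically means of two measurements.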

The nature of data set [4]: Aqueous solubility at pH 2.5. It is filed as physicochemical. The note with it: aqueous solution. In a few lines: as §2
Data set [5] in a line: AUC (0 to infinity) in Sprague-Dawley rat at 5 mg/kg, iv. It is filed as ADME, organism-based. Details: time infinity, dose 5 mg/kg, route intravenous. The note with it: plasma. Put shortly: (§3)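 Male Sprague–Dawley rats (n = 3) dosed iv, prodrug at a dose equivalent to 5 mg/kg of parent, compared with an equivalent iv dose of parent. Plasma profiles of both prodrug and released parent were determined, giving AUC_INF and elimination half-life.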

The nature of data set [6]: Oral bioavailability in Sprague-Dawley rat at 10 mg/kg. It is filed as ADME, organism-based. The note with it: in vivo. In a few lines: (§4)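 Male Sprague–Dawley rats (n = 3) dosed orally, prodrug at a dose equivalent to 10 mg/kg of parent, compared with an equivalent oral dose of parent. Parent levels measured in plasma; AUC_INF derived from the plasma profile. Bioavailability is expressed with respect to the parent compound.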

The nature of data set [7]: Half life in Sprague-Dawley rat at 5 mg/kg, iv. It is filed as ADME, organism-based. Further details: dose 5 mg/kg, route intravenous. The note with it: in vivo. Put shortly: as §3
Data set [8] in a line: AUC (0 to infinity) in Sprague-Dawley rat at 10 mg/kg, po. The class given is ADME, organism-based. Further details: time infinity, dose 10 mg/kg, route oral. The conditions noted are these: plasma. In a few lines: as §4
Data set [9] is described as follows: Aqueous solubility at pH 3.5. It is filed as physicochemical. The conditions noted are these: aqueous solution. In a few lines:
as §2

Data set [10] is described as follows: Permeability across MDCK cells. It is filed as ADME, cell-based, Canis lupus familiaris. The conditions noted are these: dog, read-out: permeability.
Data set [11] is described as follows: Aqueous solubility at pH 7.8. The class given is physicochemical. The note with it: aqueous solution. In a few lines:
as §2

In brackets after ≈: the same amount, converted by molar mass. Where only a bound is given, the exact number is not on record here.

For `O=C(/N=c1\sc(CCNc2ncnc3ccsc23)cn1COC(=O)C1CCNCC1)Nc1cccc(Cl)c1`, the remaining at 8 h in data set [1] was determined as 84%; in data set [2], 52%.
Consider `CC(C)(C)C(=O)OCn1cc(CCNc2ncnc3ccsc23)s/c1=N\C(=O)Nc1cccc(Cl)c1`, for which the remaining at 8 h in [1] and in data set [2] was 100% each time. Also, the solubility in data set [3] stood at 280 µg/mL (≈ 514 µM).
The compound `CC(C)C(=O)OCn1cc(CCNc2ncnc3ccsc23)s/c1=N\C(=O)Nc1cccc(Cl)c1` showed a solubility in data set [3] of 170 µg/mL (≈ 320 µM).
As to `CC(=O)OCn1cc(CCNc2ncnc3ccsc23)s/c1=N\C(=O)Nc1cccc(Cl)c1`, the remaining at 8 h in data set [1] and in data set [2] was 100% in each case. The compound also returned a solubility in data set [4] of 120 µg/mL (≈ 239 µM).
Consider `CS(=O)(=O)O.O=C(Nc1cccc(Cl)c1)Nc1ncc(CCNc2ncnc3ccsc23)s1` [SNS-314 MESYLATE], for which the AUC(0-inf) in data set [5] was 2090 ng·h/mL; in data set [8], 3650 ng·h/mL. For the same compound, the bioavailability in data set [6] worked out at 72%. Moreover, the solubility in data set [3] came to 14 µg/mL. The compound also gave a half-life in data set [7] of 2.1 h.
With `O=C(/N=c1\sc(CCNc2ncnc3ccsc23)cn1COC(=O)CC1CCNCC1)Nc1cccc(Cl)c1`, the remaining at 8 h in data set [1] and in data set [2] was 100% each time. This compound also displayed a solubility in data set [9] of 2500 µg/mL (≈ 4270 µM).
For the compound `CNCC(=O)OCn1cc(CCNc2ncnc3ccsc23)s/c1=N\C(=O)Nc1cccc(Cl)c1`, the remaining at 8 h in data set [1] and in data set [2] was 0% in each case.
As to `O=C(/N=c1\sc(CCNc2ncnc3ccsc23)cn1COP(=O)(O)O)Nc1cccc(Cl)c1`, the AUC(0-inf) in [5] was determined as 1910 ng·h/mL; in data set [8], 2200 ng·h/mL. In addition, the remaining at 8 h in [1] and in [2] was 100% throughout. The Papp in data set [10] was below 1 ×10⁻⁶ cm/s. In data set [6], this compound came in with a bioavailability of 44%. Besides, the solubility in data set [11] is 4700 µg/mL (≈ 8690 µM). In addition, the half-life in data set [7] was 0.5 h.

What is called solubility is how much of the substance goes into solution per volume. A low value points to a poorly soluble substance. A word on the AUC(0-inf): it is the area under the concentration-time curve extrapolated to infinity. The low end stands for low exposure, the high end for high exposure. One may read the bioavailability as the share of a dose that reaches the circulation, judged against a reference dose that is usually intravenous. In general, half-life refers to the time needed for the level to fall by half in the phase considered. The low end stands for fast loss, the high end for slow loss.
